Results on five compounds are retold here after ChEMBL document CHEMBL2150921, “Synthesis, structure-activity relationships, and docking studies of N-phenylarylformamide derivatives (PAFAs) as non-nucleoside HIV reverse transcriptase inhibitors” (Eur J Med Chem, 2012).

What is called CC50 is the concentration that lowers cell viability or growth by half. One may read the EC50 as the concentration needed to bring the measured effect to its halfway point. For orientation: IC50 means the point on the concentration scale where inhibition reaches its midpoint. The low end stands for inhibition by little substance, the high end for a need for much substance.

The first data set relates to C8166. The data set can be described thus: Cytotoxicity against human C8166 cells assessed as decrease in cell viability by MTT assay. In kind it is functional.
Details: not given
Summed up:
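Uninfected C8166 cells exposed to compound; viability read by MTT colorimetric assay at A570/630. CC50, the concentration reducing viable cells by 50%, taken from dose-response curve. Mean of at least two separate experiments.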
Take `Cc1cc(S(N)(=O)=O)ccc1NC(=O)COc1ccc(Cl)cc1C(=O)c1cc(Cl)cc(C#N)c1`: the CC50 was more than 387 µM.
Take `Cc1ccc(C(=O)Nc2cc(Cl)ccc2OCC(=O)Nc2ccc(S(N)(=O)=O)cc2C)cc1C`: the cytotoxic concentration (CC50) is 84.1 µM.
On the same count and under the same terms, the same measure for `Cc1cc(S(N)(=O)=O)ccc1NC(=O)COc1ccc(Cl)cc1NC(=O)c1cc(Cl)cc(C#N)c1`: 131 µM.
Same read-out and setting: for `Cc1cc(S(N)(=O)=O)ccc1NC(=O)COc1ccc(Cl)cc1NC(=O)c1cccc2ccccc12` the value was more than 382 µM; for `Cc1cc(S(N)(=O)=O)ccc1NC(=O)COc1ccc(Cl)cc1NC(=O)c1ccc2ccccc2c1`, 37.6 µM.

Another data set deals with Human immunodeficiency virus 1. The experiment in a line: Antiviral activity against wild type HIV1 3B infected in human C8166 cells assessed as protection against virus-induced cytopathic effect after 3 days by syncytium reduction assay. In kind it is functional, organism-based. As to conditions: Human immunodeficiency virus 1, 3B, C8166, 72 h. Summed up: (§1)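 C8166 cells (4 × 10⁵/mL) infected at MOI 0.06 in presence of graded compound concentrations; AZT and GW678248 as drug controls. After 3 days culture, syncytia (multinucleated giant cells) counted under inverted microscope; EC50 taken as concentration blocking 50% syncytium formation. Mean of at least two separate experiments.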
For `Cc1cc(S(N)(=O)=O)ccc1NC(=O)COc1ccc(Cl)cc1C(=O)c1cc(Cl)cc(C#N)c1`, the EC50 was 0.000103 µM.
Consider `Cc1ccc(C(=O)Nc2cc(Cl)ccc2OCC(=O)Nc2ccc(S(N)(=O)=O)cc2C)cc1C`, for which the EC50 was 0.00032 µM.
On to `Cc1cc(S(N)(=O)=O)ccc1NC(=O)COc1ccc(Cl)cc1NC(=O)c1cc(Cl)cc(C#N)c1`, for which the concentration for a half-maximal effect (EC50) came to 0.00096 µM.
The same measure, in the same setting: the same measure for `Cc1cc(S(N)(=O)=O)ccc1NC(=O)COc1ccc(Cl)cc1NC(=O)c1cccc2ccccc12`: 0.109 µM; for `Cc1cc(S(N)(=O)=O)ccc1NC(=O)COc1ccc(Cl)cc1NC(=O)c1ccc2ccccc2c1`: 0.101 µM.

Another data set deals with Human immunodeficiency virus 2. The experiment in a line: Antiviral activity against HIV2 ROD infected in human C8166 cells assessed as protection against virus-induced cytopathic effect after 3 days by syncytium reduction assay. In kind it is functional, organism-based. As to conditions: Human immunodeficiency virus 2, ISOLATE ROD, C8166, 72 h. Summed up:
as §1
For orientation: Cytopathic effects are the visible damage that an infection or toxin causes in cultured cells.
With `Cc1ccc(C(=O)Nc2cc(Cl)ccc2OCC(=O)Nc2ccc(S(N)(=O)=O)cc2C)cc1C`, the EC50 is 4.37 µM.
Turning to `Cc1cc(S(N)(=O)=O)ccc1NC(=O)COc1ccc(Cl)cc1NC(=O)c1cc(Cl)cc(C#N)c1`, the EC50 turned out to be 23.2 µM.
`Cc1cc(S(N)(=O)=O)ccc1NC(=O)COc1ccc(Cl)cc1NC(=O)c1cccc2ccccc12`: the EC50 came out at 97.7 µM.
On to `Cc1cc(S(N)(=O)=O)ccc1NC(=O)COc1ccc(Cl)cc1NC(=O)c1ccc2ccccc2c1`, for which the EC50 is 31.6 µM.

In another data set the test system is Human immunodeficiency virus 1. The experiment in a line: Antiviral activity against HIV1 A17 harbouring RT K103N/Y181C mutant infected in human C8166 cells assessed as protection against virus-induced cytopathic effect after 3 days by syncytium reduction assay. In kind it is functional, organism-based. To be noted: Human immunodeficiency virus 1, A17, C8166, 72 h. Summed up: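 C8166 cells (4 × 10⁵/mL) infected at M.O.I 0.06 in the presence of various compound concentrations; cultured 3 days, syncytia (multinucleated giant cells) scored under inverted microscope; EC50 = concentration blocking syncytia formation by 50%. AZT and GW678248 as drug controls. Mean of at least two separate experiments.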
Turning to `Cc1cc(S(N)(=O)=O)ccc1NC(=O)COc1ccc(Cl)cc1C(=O)c1cc(Cl)cc(C#N)c1`, the 50% effective concentration (EC50) came out at 0.00028 µM.
Turning to `Cc1ccc(C(=O)Nc2cc(Cl)ccc2OCC(=O)Nc2ccc(S(N)(=O)=O)cc2C)cc1C`, the EC50 was 0.1 µM.
For the compound `Cc1cc(S(N)(=O)=O)ccc1NC(=O)COc1ccc(Cl)cc1NC(=O)c1cc(Cl)cc(C#N)c1`, the EC50 was determined as 0.29 µM.
`Cc1cc(S(N)(=O)=O)ccc1NC(=O)COc1ccc(Cl)cc1NC(=O)c1cccc2ccccc12`: the EC50 is 21.5 µM.
Consider `Cc1cc(S(N)(=O)=O)ccc1NC(=O)COc1ccc(Cl)cc1NC(=O)c1ccc2ccccc2c1`, for which the EC50 worked out at 8.91 µM.

Test system in another data set: not listed separately
The data set can be described thus: Therapeutic index, ratio of CC50 for human C8166 cells to EC50 for wild type HIV1 3B infected in human C8166 cells. As to conditions: C8166 cells infected with wild type HIV1 3B, read-out: Ratio CC50/EC50. In kind it is cell-based. The method in brief:
(§2)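 CC50 from MTT assay on uninfected C8166 cells (A570/630, dose-response curve, 50% viable cell reduction) divided by EC50 from 3-day syncytium reduction assay in C8166 cells (4 × 10⁵/mL) infected at M.O.I 0.06; syncytia scored microscopically. Values are means of at least two separate experiments.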
Take `Cc1ccc(C(=O)Nc2cc(Cl)ccc2OCC(=O)Nc2ccc(S(N)(=O)=O)cc2C)cc1C`: the selectivity ratio was found to be 261000.
On to `Cc1cc(S(N)(=O)=O)ccc1NC(=O)COc1ccc(Cl)cc1NC(=O)c1cc(Cl)cc(C#N)c1`, for which the selectivity ratio was found to be 136000.
Take `Cc1cc(S(N)(=O)=O)ccc1NC(=O)COc1ccc(Cl)cc1NC(=O)c1cccc2ccccc12`: the selectivity ratio is more than 3500.
On to `Cc1cc(S(N)(=O)=O)ccc1NC(=O)COc1ccc(Cl)cc1NC(=O)c1ccc2ccccc2c1`, for which the selectivity ratio was determined as 373.

Test system in a further data set: not listed separately
The data set can be described thus: Therapeutic index, ratio of CC50 for human C8166 cells to EC50 for HIV1 A17 harbouring RT K103N/Y181C mutant infected in human C8166 cells. In kind it is cell-based. To be noted: read-out: Ratio CC50/EC50. The method in brief: as §2
In the case of `Cc1cc(S(N)(=O)=O)ccc1NC(=O)COc1ccc(Cl)cc1C(=O)c1cc(Cl)cc(C#N)c1`, the selectivity ratio was more than 1.37e+06.
Consider `Cc1ccc(C(=O)Nc2cc(Cl)ccc2OCC(=O)Nc2ccc(S(N)(=O)=O)cc2C)cc1C`, for which the selectivity ratio is 836.
Regarding `Cc1cc(S(N)(=O)=O)ccc1NC(=O)COc1ccc(Cl)cc1NC(=O)c1cc(Cl)cc(C#N)c1`, the selectivity ratio came to 454.
`Cc1cc(S(N)(=O)=O)ccc1NC(=O)COc1ccc(Cl)cc1NC(=O)c1cccc2ccccc12`: the selectivity ratio was more than 17.7.
Turning to `Cc1cc(S(N)(=O)=O)ccc1NC(=O)COc1ccc(Cl)cc1NC(=O)c1ccc2ccccc2c1`, the selectivity ratio came to 4.22.

For another data set, the target named is Human immunodeficiency virus type 1 reverse transcriptase (Human immunodeficiency virus 1, UniProt Q72547). The data set can be described thus: Inhibition of wild type HIV1 reverse transcriptase activity using poly (rA)/oligo (dT)15 homopolymer template after 1 hr by ELISA.
Details: not given
The method in brief: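 Wild-type RT; oligo(dT) immobilized on plates, poly(rA) template, biotin-11-dUTP incorporation. Reaction: 50 mM Tris-HCl pH 8.3, 3 mM MgCl2, 75 mM KCl, 5 mM DTT, 0.13 mg/mL BSA, […]; 37 °C, 1 h. Detection by streptavidin-alkaline phosphatase and PNPP (30 min, 37 °C), stopped with 0.5 M NaOH.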
(An ELISA detects its analyte on a solid surface through an enzyme-linked reagent.)
For the compound `Cc1cc(S(N)(=O)=O)ccc1NC(=O)COc1ccc(Cl)cc1C(=O)c1cc(Cl)cc(C#N)c1`, it took 0.00269 µM to reach half-maximal inhibition (IC50). In other words, the single-digit nanomolar range.
In turn, `Cc1ccc(C(=O)Nc2cc(Cl)ccc2OCC(=O)Nc2ccc(S(N)(=O)=O)cc2C)cc1C` yielded an IC50 of 0.00114 µM.
In turn, `Cc1cc(S(N)(=O)=O)ccc1NC(=O)COc1ccc(Cl)cc1NC(=O)c1cc(Cl)cc(C#N)c1` registered a 50% inhibitory concentration (IC50) of 0.00205 µM.
